The subject of one series is T-24. In words: Cytotoxicity against human T-24 cells […] assessed as reduction in cell viability preincubated for 48 hrs and measured after 4 hrs by MTT assay. Type of series: functional, cell-based. On the technique in general: Tetrazolium dyes change colour on reduction, which living cells bring about.
In series [1] the test system is MGC-803. Description: Cytotoxicity against human MGC-803 cells expressing mutant type p53 assessed as reduction in cell viability preincubated for 48 hrs and measured after 4 hrs by MTT assay. Format: functional, cell-based.
A further series deals with DU-145. In words: Cytotoxicity against human DU145 cells expressing mutant type p53 assessed as reduction in cell viability preincubated for 48 hrs and measured after 4 hrs by MTT assay. Format: functional, cell-based. An outline of the steps: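 MTT assay. Cells grown in DMEM (T24, MGC-803, A549, HL-7702), RPMI-1640 (DU145) or DMEM-F12 (PC-3), each with 10% FBS. Exposed to 1.25–20 µM in medium with 1% DMSO for 48 h, then MTT for 4 h. Formazan dissolved in DMSO and read at 570 nm. Five wells per concentration; means ± SD of independent repeats.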

Another series deals with PC-3. In words: Cytotoxicity against human PC-3 cells assessed as reduction in cell viability preincubated for 48 hrs and measured after 4 hrs by MTT assay. Format: functional, cell-based.
The test system of a further series is A549. In words: Cytotoxicity against human A549 cells expressing wild type p53 assessed as reduction in cell viability preincubated for 48 hrs and measured after 4 hrs by MTT assay. Type of series: functional, cell-based.
A further series concerns L02. Description: Cytotoxicity against human HL-7702 cells expressing wild type p53 assessed as reduction in cell viability preincubated for 48 hrs and measured after 4 hrs by MTT assay. Type of series: functional, cell-based.
Series [2] concerns MGC-803. Description: Antitumor activity against human MGC-803 cells xenografted in BALB/C nude mouse assessed as tumor growth inhibition at 10 mg/kg, ip administered every 2 days and measured 3 times per week. Type of series: functional, organism-based. Particulars: time 2.0 day. Summed up:
(§1)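 Male BALB/c nude mice, 6 weeks old, given 5×10^6 MGC-803 cells s.c. in the flank. When tumors reached about 80 mm3, mice were randomized (n = 6/group) and dosed i.p. every 2 days. Vehicle was 5% DMSO in saline. Drug solutions were 1.0 or 2.0 mg/mL (DMSO/saline). Tumor length and width plus body weight were measured three times weekly; volume = lw²/2. Mean ± SD.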
(In general: A xenograft is tissue or cells of one species grown in another, often human tumour cells in immunodeficient mice.)

Series [3] concerns MGC-803. Description: Antitumor activity against human MGC-803 cells xenografted in BALB/C nude mouse assessed as tumor growth inhibition at 10 mg/kg, ip administered every 2 days and measured 3 times per week for 16 days. Type of series: functional. Also noted: scale not given: the % may be the effect or the level left. Particulars: time 16 day. Summed up:
as §1

In another series the test system is Mus musculus. In words: Toxicity against BALB/c nude mouse xenografted with human MGC-803 cells assessed as body weight at 10 mg/kg, ip administered every 2 days and measured 3 times per week for 16 days. Particulars: in vivo, 384 h, time 16 day. Type of series: organism-based. Summed up: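 Male BALB/c nude mice, 6 weeks old, received 5×10^6 MGC-803 cells subcutaneously in the flank. At about 80 mm3, mice were randomized (n = 6/group). They were dosed i.p. every 2 days with vehicle (5% DMSO in saline, v/v) or drug in DMSO/saline at 1.0 or 2.0 mg/mL. Body weight was recorded three times weekly; mean ± SD.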

For a further series, the system named is PLC-PRF-5. Description: Antitumor activity against human PLC/PRF/5 cells xenografted in mouse assessed as tumor growth inhibition at 30 mg/kg. Type of series: functional. Particulars: read-out: TGI.
Series [4] concerns MGC-803. Description: Induction of apoptosis in human MGC-803 cells assessed as decrease in Bcl-2 expression at 5 uM measured after 24 hrs by Western blot analysis. Type of series: functional, cell-based. An outline of the steps: (§2)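 MGC-803 cells (2×10^6) plated overnight, then treated for 24 h at 0.5, 1.0 or 2.5 µM (test agent) or 5.0 µM (comparator). Whole-cell lysates separated by SDS-PAGE, transferred to PVDF and probed with primary antibodies. AP-linked anti-rabbit IgG, ECL detection, β-actin loading control. Representative of three experiments.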
A general note: In western blotting, separated proteins are transferred to a membrane and probed.

Series [5] concerns MGC-803. Description: Induction of apoptosis in human MGC-803 cells assessed as increase in Bax expression at 5 uM measured after 24 hrs by Western blot analysis. Type of series: functional, cell-based. Summed up: as §2
Series [6] concerns MGC-803. In words: Induction of apoptosis in human MGC-803 cells assessed as increase in Bim expression at 5 uM measured after 24 hrs by Western blot analysis. Type of series: functional, cell-based. Summed up:
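MGC-803 cells (2×10^6) cultured overnight, then exposed 24 h to 0.5, 1.0 or 2.5 μM, or 5.0 μM for the reference agent. Lysates were resolved by SDS-PAGE, transferred to PVDF and probed with primary antibodies. Detection used AP-linked anti-rabbit IgG and ECL. β-actin served as loading control.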

Series [7] deals with MGC-803. In words: Induction of apoptosis in human MGC-803 cells assessed as decrease in Bcl-xL expression at 5 uM measured after 24 hrs by Western blot analysis. Format: functional, cell-based. An outline of the steps: as §2
For series [8], the system named is MGC-803. In words: Induction of apoptosis in human MGC-803 cells assessed as decrease in Bak expression at 5 uM measured after 24 hrs by Western blot analysis. Type of series: functional, cell-based. Summed up:
as §2

Activity calls are given as the source filed them. The rule behind the calls is not given here.

By IC50 is commonly meant the midpoint of a concentration-inhibition curve. In the case of `COc1cccc2c1C(=O)c1c(O)c3c(c(O)c1C2=O)C[C@@](O)(C(=O)CO)C[C@@H]3O[C@H]1C[C@H](N)[C@@H](O)[C@H](C)O1` [EPIRUBICIN], the IC50 with T-24 came to 1.12 µM; with MGC-803 [1], 1.2 µM; with DU-145 it was 2.01 µM; with PC-3, 2.31 µM; in the series on A549, 0.82 µM; in the series on L02, 2.1 µM. Moreover, the outcome with MGC-803 [2] was Active. Also, the Activity with MGC-803 [3] is on record as 67.2%; in the series with Mus musculus, “Non-Toxic”.

Regarding `COc1ccc(/C=C/c2nc(NCCCN(C)C)c3ccccc3n2)cc1`, the IC50 with T-24 was 20.3 µM; in the series on MGC-803 [1], 18.3 µM; in the series with DU-145 it was 15.3 µM; in the series with PC-3, 16.3 µM; in the series with A549, 24.8 µM; in the series with L02, 25.3 µM. Besides, the inhibition in vivo at 30 mg/kg in the series on PLC-PRF-5 is 60%. Further, the result in the series with MGC-803 [4], with MGC-803 [5], in the series with MGC-803 [6], with MGC-803 [7] and in the series on MGC-803 [8] was inactive.

Consider `NCCCCNc1nc(/C=C/c2ccc3c(c2)OCO3)nc2ccc(Cl)cc12`, for which the half-inhibitory concentration (IC50) with T-24 is 5.65 µM; in the series on MGC-803 [1], 10.3 µM; in the series with DU-145 it was 50.3 µM; in the series with PC-3 it was greater than 100 µM; with A549, 9.82 µM; in the series on L02, greater than 100 µM.

For the molecule `O=[N+]([O-])c1ccc(/C=C/c2nc(NCCN3CCOCC3)c3ccccc3n2)cc1`, the half-inhibitory concentration (IC50) with T-24, in the series with MGC-803 [1], in the series with DU-145, in the series on PC-3, with A549 and in the series with L02 was greater than 100 µM throughout.

As to `COc1ccc(/C=C/c2nc(NCCN3CCCCC3)c3cc(Cl)ccc3n2)cc1OC`, the IC50 in the series on T-24 was 7.64 µM; in the series on MGC-803 [1], 13.5 µM; in the series with DU-145, 17.2 µM; with PC-3, 21.2 µM; in the series on A549 it was greater than 100 µM; in the series on L02 it was 13.9 µM.

Consider `CN(C)CCCNc1nc(/C=C/c2ccc3c(c2)OCO3)nc2ccccc12`, for which the concentration for half-maximal inhibition (IC50) is 8.81 µM with T-24; 14 µM with MGC-803 [1]; 25.4 µM in the series on DU-145; greater than 100 µM in the series with PC-3; greater than 100 µM in the series on A549; 14.5 µM with L02.

Regarding `COc1ccc(/C=C/c2nc(NCCN(C)C)c3cc(Cl)ccc3n2)cc1OC`, the 50% inhibitory concentration (IC50) in the series on T-24 amounted to 12.1 µM; with MGC-803 [1], 11.8 µM; with DU-145, 17.9 µM; in the series with PC-3, 23.6 µM; in the series with A549, 21.3 µM; in the series with L02, 80.5 µM.

For `CC(C)N(CCNc1nc(/C=C/c2ccc([N+](=O)[O-])cc2)nc2ccc(Cl)cc12)C(C)C`, the IC50 with T-24 is 56.6 µM; in the series on MGC-803 [1], 17.3 µM; in the series with DU-145, greater than 100 µM; in the series on PC-3, greater than 100 µM; with A549, greater than 100 µM; in the series on L02, greater than 100 µM.

Regarding `CC(C)N(CCNc1nc(/C=C/c2ccc([N+](=O)[O-])cc2)nc2ccccc12)C(C)C`, the IC50 with T-24 was 14.2 µM; in the series on MGC-803 [1] it was 29.1 µM; in the series on DU-145, greater than 100 µM; with PC-3 it was greater than 100 µM; in the series on A549 it was greater than 100 µM; in the series with L02, 8.96 µM.

With `COc1ccc(/C=C/c2nc(NCCCN(C)C)c3ccccc3n2)cc1OC`, the IC50 with T-24 was 88.4 µM; with MGC-803 [1], greater than 100 µM; in the series on DU-145, greater than 100 µM; with PC-3, greater than 100 µM; with A549, greater than 100 µM; with L02, greater than 100 µM.

`NCCCCNc1nc(/C=C/c2ccc([N+](=O)[O-])cc2)nc2ccc(Cl)cc12`: the half-inhibitory concentration (IC50) in the series with T-24 is 5.62 µM; in the series on MGC-803 [1] it was 9.16 µM; in the series on DU-145, greater than 100 µM; with PC-3, greater than 100 µM; in the series with A549, 10 µM; with L02, greater than 100 µM.

With `CN(C)CCNc1nc(/C=C/c2ccc([N+](=O)[O-])cc2)nc2ccccc12`, the concentration for half-maximal inhibition (IC50) was 8.95 µM with T-24; 14.4 µM with MGC-803 [1]; 15.7 µM in the series on DU-145; 51.1 µM with PC-3; 33.9 µM with A549; 18 µM in the series with L02.

Regarding `CCN(CC)CCCNc1nc(/C=C/c2ccc([N+](=O)[O-])cc2)nc2ccc(Cl)cc12`, the IC50 was 7.12 µM in the series on T-24; 7.37 µM in the series on MGC-803 [1]; 8.12 µM with DU-145; 6.89 µM in the series on PC-3; 76.4 µM with A549; 15 µM in the series with L02.

Consider `CN(C)CCCNc1nc(/C=C/c2ccc([N+](=O)[O-])cc2)nc2ccc(Cl)cc12`, for which the concentration for half-maximal inhibition (IC50) in the series with T-24 was 7.42 µM; in the series with MGC-803 [1], 6.67 µM; in the series with DU-145, 8.49 µM; in the series with PC-3 it was 5.32 µM; in the series on A549, 15.8 µM; in the series with L02, greater than 100 µM.

Consider `O=[N+]([O-])c1ccc(/C=C/c2nc(NCCN3CCCCC3)c3ccccc3n2)cc1`, for which the concentration for half-maximal inhibition (IC50) in the series with T-24 was 36.2 µM; with MGC-803 [1] it was 27.6 µM; in the series on DU-145 it was greater than 100 µM; with PC-3 it was 25.6 µM; in the series with A549, 28.2 µM; with L02, greater than 100 µM.

As to `CC(C)N(CCNc1nc(/C=C/c2ccc3c(c2)OCO3)nc2ccccc12)C(C)C`, the IC50 was 17.5 µM in the series with T-24; 11.3 µM in the series on MGC-803 [1]; greater than 100 µM in the series on DU-145; greater than 100 µM with PC-3; greater than 100 µM with A549; 21.2 µM in the series with L02.

Regarding `O=[N+]([O-])c1ccc(/C=C/c2nc(NCCN3CCCCC3)c3cc(Cl)ccc3n2)cc1`, the half-maximal inhibitory concentration (IC50) in the series on T-24 was 34.3 µM; with MGC-803 [1] it was 20 µM; in the series with DU-145, greater than 100 µM; with PC-3, greater than 100 µM; in the series on A549 it was 41.1 µM; with L02 it was greater than 100 µM.

Consider `CN(C)CCNc1nc(/C=C/c2ccc3c(c2)OCO3)nc2ccccc12`, for which the IC50 in the series with T-24 is 66.4 µM; in the series on MGC-803 [1], greater than 100 µM; with DU-145, greater than 100 µM; with PC-3, greater than 100 µM; in the series with A549, greater than 100 µM; in the series with L02 it was 57.8 µM.
